Source: PubChem
The list is not random: actives were taken first. Their share in the collection is about 3.7%.
KCNQ1 act: potentiates or activates the human KCNQ1 potassium channel; CHO-K1 KCNQ1, thallium flux FluxOR fluorescence; stronger effect = higher value; B-score at 10 µM; 310,000 compounds, 0.35% hits;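 active = fluorescence ratio B-score, a plate-corrected score, at least three library SD, with initial intensity B-score within 5 SD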
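Assay system: stable KCNQ1 CHO-K1 line; medium: assay buffer, equal DMSO in all wells; timing: 90 min dye loading and 20 min compound exposure, both at room temperature; technique: kinetic FluxOR thallium fluorescence, 10-s 1-Hz baseline, 110-s post-stimulus read; read-out basis: B score of baseline-normalized fluorescence ratio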
KCNQ1 block: human KCNQ1 channel inhibition; P51787; CHO-K1 KCNQ1, FluxOR thallium flux fluorescence; stronger effect = higher value; B-score at 10 µM; 310,000 compounds, 1.3% hits; AID 2642;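 active = compounds whose thallium flux B-score, printed positive for inhibition, exceeds three library SD while starting fluorescence stays within three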;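 also: channel opened by potassium depolarization with thallium stimulus after 20 min compound exposure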
KCNK3 block: human KCNK3 channel inhibition, primary screen. O14649. CHO-KCNK3 thallium flux, FluxOR fluorescence; stronger effect = lower value. B-score at 10 µM. 340,000 compounds, 0.84% hits. AID 602410;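 active = B-score under library mean minus 4 SD, starting fluorescence ratio at most library mean plus 5 SD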;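 also: more negative B-score means stronger inhibition of thallium flux through KCNK3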
hERG rescue: compounds protecting human hERG from proarrhythmic drug block | Q12809 | CHO-hERG, FluxOR thallium flux, dofetilide IC70 present | activation (rescue from dofetilide block), less the hit threshold, % at 10 µM | 310,000 compounds, 0.51% hits | AID 1511;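 active = activation above the mean of controls blocked by dofetilide plus 5 SD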;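 also: thallium influx through hERG after potassium depolarization seen as dye fluorescence rise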
Target sequence (Q12809 whole entry, looked up): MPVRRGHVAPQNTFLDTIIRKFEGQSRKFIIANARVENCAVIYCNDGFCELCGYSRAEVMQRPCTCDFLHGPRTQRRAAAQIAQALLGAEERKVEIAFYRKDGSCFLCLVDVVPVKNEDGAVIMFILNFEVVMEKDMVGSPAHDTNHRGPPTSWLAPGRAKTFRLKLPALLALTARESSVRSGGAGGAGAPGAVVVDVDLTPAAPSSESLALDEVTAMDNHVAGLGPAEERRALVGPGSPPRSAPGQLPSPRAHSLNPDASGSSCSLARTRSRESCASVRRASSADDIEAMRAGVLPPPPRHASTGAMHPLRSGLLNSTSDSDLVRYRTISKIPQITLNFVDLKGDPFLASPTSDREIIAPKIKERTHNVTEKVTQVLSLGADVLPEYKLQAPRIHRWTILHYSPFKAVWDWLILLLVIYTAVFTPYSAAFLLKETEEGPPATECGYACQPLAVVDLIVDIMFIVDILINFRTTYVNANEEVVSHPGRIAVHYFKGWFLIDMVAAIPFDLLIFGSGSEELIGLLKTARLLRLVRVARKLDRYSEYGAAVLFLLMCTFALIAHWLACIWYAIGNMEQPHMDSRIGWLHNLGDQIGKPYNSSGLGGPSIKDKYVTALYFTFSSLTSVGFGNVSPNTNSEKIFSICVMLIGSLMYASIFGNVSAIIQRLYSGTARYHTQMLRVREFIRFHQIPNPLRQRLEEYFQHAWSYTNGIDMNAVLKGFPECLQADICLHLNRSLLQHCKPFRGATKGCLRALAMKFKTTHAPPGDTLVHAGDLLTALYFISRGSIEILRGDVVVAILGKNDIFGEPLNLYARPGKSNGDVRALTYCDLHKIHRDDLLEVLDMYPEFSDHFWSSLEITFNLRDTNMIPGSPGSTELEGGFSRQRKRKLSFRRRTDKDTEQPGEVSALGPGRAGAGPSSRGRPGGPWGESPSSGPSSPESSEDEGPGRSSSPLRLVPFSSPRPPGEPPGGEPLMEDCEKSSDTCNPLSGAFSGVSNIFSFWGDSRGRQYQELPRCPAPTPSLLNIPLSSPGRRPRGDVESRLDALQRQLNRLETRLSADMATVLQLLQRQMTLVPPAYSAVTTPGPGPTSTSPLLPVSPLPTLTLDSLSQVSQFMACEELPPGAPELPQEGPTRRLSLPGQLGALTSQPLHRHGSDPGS
Kir21 block: Kir2.1 (mouse) channel inhibition; 310,000 compounds, 0.85% hits; HEK293-Kir2.1, FluxOR thallium flux fluorescence; stronger effect = lower value; B-score at 10 µM; P35561;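 active = fluorescence ratio B-score at or below minus 3 SD of library scores, with starting-brightness B-score within 2 SD, cut at about -4.2 in these data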;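 also: channel flux triggered by added potassium and thallium sulfate stimulus; B-score of peak minus minimum fluorescence over baseline after thallium stimulus; more negative B-score means stronger Kir2.1 block with less thallium influx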
KCNK9 inh: blocks the human KCNK9 two-pore domain potassium channel; Q9NPC2; HEK293 KCNK9, FluxOR thallium flux fluorescence; stronger effect = lower value; B-score at 10 µM; 310,000 compounds, 1.2% hits; AID 488922;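 active = ratio B-score over 3 SD below the library mean, with starting fluorescence within 5 SD of its mean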;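 also: negative B-score means less thallium flux so channel inhibition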
KCNQ1 block val: human KCNQ1 channel inhibition, validation assay; shares compounds with KCNQ1 block; KCNQ1 cell line, FluxOR thallium flux fluorescence; inhibition, % at 10 µM; 1,600 compounds, 93% hits;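 active = primary screen active, with duplicate mean exceeding buffer control mean plus 3 SD of buffer wells, cut at about 28% in these data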
CHO KCNQ1 ctr: KCNQ1 inhibitor counter-screen hit in parental CHO cells. shares compounds with KCNQ1 block. parental CHO-K1, FluxOR thallium flux fluorescence ratio; stronger effect = lower value; zero means no signal rise above baseline. fluorescence ratio (Tl flux) at 10 µM. 1,600 compounds, 21% hits;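 active = mean of duplicate thallium-flux fluorescence ratios in parental host cells more than 5 SD below the buffer control mean, cut at about 0.38 in these data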;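 also: ratio is peak minus minimum fluorescence divided by baseline fluorescence; actives read low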
KCNQ1 ephys val: human KCNQ1 inhibition validated by electrophysiology; shares compounds with KCNQ1 block; 490 compounds, 20% hits; AID 624120; calls only at 10 µM; KCNQ1-CHO cells, automated patch clamp current;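 active = KCNQ1 current drop exceeding 3 SD of negative control wells, seen in both duplicate runs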;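 also: steady state current during a 2 s step from -80 to +40 mV; negative values mean current inhibition and positive values mean potentiation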
KCNQ2 spec: KCNQ1 inhibitor that also blocks rat KCNQ2 channel | shares compounds with KCNQ1 block | KCNQ2 cells, FluxOR thallium flux fluorescence | inhibition, % at 10 µM | 1,600 compounds, 71% hits | AID 651746;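 active = mean percent inhibition of the KCNQ2 thallium signal more than 5 SD above the buffer-only control wells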;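 also: KCNQ2 expressed in CHO cells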
KCNQ1 KCNE1 spec: selectivity of KCNQ1 inhibitors: inhibition of human KCNQ1/KCNE1 channel. shares compounds with KCNQ1 block. KCNQ1/KCNE1 cells, FluxOR thallium flux fluorescence. inhibition, % at 10 µM. 1,600 compounds, 77% hits;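 active = mean percent inhibition of duplicate wells above the buffer-only control mean plus 3 SD of those controls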
KCNK9 block conf: confirmation of human KCNK9 potassium channel inhibitors | HEK293 KCNK9 cells, FluxOR thallium flux fluorescence | shares compounds with KCNK9 inh | 4,900 compounds, 43% hits | inhibition, % at 10 µM;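 active = thallium signal inhibited by more than 5 SD of the compound-free buffer control wells, on both duplicate plates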
Kir2-1 spec: mouse Kir2.1 off-target activity of KCNK9 modulators | shares compounds with KCNK9 inh | 4,900 compounds, 4% hits | Kir2.1 cells, FluxOR thallium flux fluorescence | inhibition, % at 10 µM;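 active = thallium signal drop more than 5 SD beyond the mean of the no-compound control wells, seen in both duplicate plates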;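 also: signal is fluorescence rise after thallium addition divided by baseline fluorescence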
HEK293 Tl ctr: second check of KCNK9 modulator effects in non-induced HEK293 cells. shares compounds with KCNK9 inh. FluxOR thallium flux. 4,900 compounds, 40% hits. inhibition, % at 10 µM. AID 492997;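 active = thallium signal drop beyond 5 SD of the untreated control mean, on both duplicate plates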
KCNK3 confirm: confirmation of human KCNK3 two-pore domain potassium channel inhibitors | shares compounds with KCNK3 block | CHO-KCNK3 thallium flux, FluxOR fluorescence; 0% buffer, 100% carvedilol maximal block | ratio percent of control, % at 10 µM | 2,400 compounds, 99% hits | AID 651638;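 active = ratio percent of control, averaged over triplicates, above buffer control mean plus 5 SD, cut at about 64% in these data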;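 also: ratio is the fluorescence rise from min to max over baseline after thallium stimulus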
KCNK3 uninduced: counter-screen for KCNK3 inhibitors: effect in non-induced cells; shares compounds with KCNK3 block; non-induced KCNK3 parental cells, FluxOR thallium flux; stronger effect = lower value; thallium flux ratio (lower = more inhibition) at 10 µM; 2,400 compounds, 40% hits;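 active = thallium flux ratio, averaged over three wells, more than 5 SD below the buffer control mean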;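 also: host cells are CHO cells without KCNK3 induction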
Hits are given with their value; – = inactive; · = not tested or not shown; + = active, no number.

SMILES	KCNQ1 act	KCNQ1 block	KCNK3 block	hERG rescue	Kir21 block	KCNK9 inh	KCNQ1 block val	CHO KCNQ1 ctr	KCNQ2 spec	KCNQ1 KCNE1 spec	KCNK3 confirm	KCNK3 uninduced	others
O=C(NCc1cccc(Cl)c1)c1cc(COc2ccc3ncccc3c2)on1	–	13	-13.2	–	–	–	93.0	0.333	99.7%	+	126.0	–
O=C(CC(O)(CC(=O)OCc1ccccc1)C(=O)OCc1ccccc1)OCc1ccccc1	·	·	–	·	·	·	·	·	·	·	·	·
CCCc1nc(SCC(=O)c2ccc(OC)cc2)c2ccccc2n1	–	–	-11	–	–	-19	·	·	·	·	108	0.16	KCNK9 block conf=78%;Kir2-1 spec=–;HEK293 Tl ctr=27%
Cc1cccc(N2CCN(C(=O)C(Cc3ccccc3)n3cccc3)CC2)c1C (stereo unspecified)	–	9	–	–	–	-9.8	140	0.31	126%	+	·	·	KCNK9 block conf=49%;Kir2-1 spec=–;HEK293 Tl ctr=36%
Cc1c(C(=O)Nc2cccc(Cl)c2)c2ccccn2c1CCc1ccncc1	–	9	-10	–	–	–	159	0.36	123%	+	134	0.12
C/C=C/c1ccc(OCCCCOc2ccccc2C(C)=O)c(OC)c1	–	–	–	–	–	–	·	·	·	·	·	·
Cc1ccccc1OCC(O)Cn1c(=N)n(Cc2ccccc2)c2ccccc21 (stereo unspecified)	–	12	-12.3	–	-12.2	–	130.0	–	99.0%	–	124.7	–	KCNQ1 ephys val=–
O=C1CCCN1S(=O)(=O)c1ccc(F)cc1	–	–	–	–	–	–	·	·	·	·	·	·
Cc1[nH]c2ccc(F)cc2c1CCN(Cc1cccnc1)C(=S)Nc1ccc(F)cc1	–	–	-9.5	–	–	-9.6	·	·	·	·	103	–	KCNK9 block conf=–;Kir2-1 spec=–;HEK293 Tl ctr=26%
Cc1cc(N2CCN(c3nc(-c4ccccc4)cs3)CC2)c2ccccc2n1	–	7	-13.9	–	–	–	129.5	–	106.7%	195.0%	136.0	0.131	KCNQ1 ephys val=–
COc1ccccc1C1CCN(Cc2ccccc2)CC1	–	–	–	–	–	–	·	·	·	·	·	·
O=C(c1cc(-c2cccc(Cl)c2)nc2ccccc12)N1CCN(c2ccccn2)CC1	–	6	-9.94	–	–	–	69.0	–	108.0%	84.5%	120.0	0.122
O=C(Cc1ccccc1Cl)Nc1ccc(S(=O)(=O)Nc2nccs2)cc1	–	–	–	–	–	–	·	·	·	·	·	·
Cc1cc(C)n(-c2cc(C(C)(C)C)nc3c(-c4ccccc4)cnn23)n1	–	8	-13	–	–	–	85	–	–	114%	108	–
O=C(CN1CCc2ccccc21)NCc1ccccc1Cl	–	–	–	–	–	–	·	·	·	·	·	·	KCNK9 block conf=–;Kir2-1 spec=–;HEK293 Tl ctr=–
CC/C(=N/NC(=O)CNc1ccc(Cl)cc1C)c1ccccc1	–	–	–	–	–	–	·	·	·	·	·	·
COc1ccc(-c2csc3ncnc(N4CCN(c5ccccc5)CC4)c23)cc1	–	15	–	–	–	-6.72	134.0	0.367	132.3%	+	106.3	0.128
Cc1nc2ccccc2c2c1CC(C(C)(Cl)Br)O2 (stereo unspecified)	–	6	-9.6	–	–	–	106	–	80%	–	127	–	KCNQ1 ephys val=+
Cc1sc(NC(=O)c2cc(-c3ccccc3)nc3ccccc23)c(C(N)=O)c1C	–	6	–	–	–	–	97	–	100%	140%	·	·	KCNQ1 ephys val=–
O=C1CCCc2nc(N3CCN(C(c4ccccc4)c4ccccc4)CC3)ncc21	–	8	-8.8	–	–	–	96	–	108%	165%	119	0.14	KCNQ1 ephys val=–
CCNc1nc(NCC)n2c(SCC(=O)Nc3ccc(F)cc3[N+](=O)[O-])nnc2n1	–	–	–	–	–	–	·	·	·	·	·	·
O=c1c2c(-c3ccccc3)csc2ncn1/N=C/c1cccc([N+](=O)[O-])c1O	–	–	–	–	–	–	·	·	·	·	·	·
CCc1ccccc1N1C(=O)CC(Sc2nccc(C)n2)C1=O (stereo unspecified)	–	–	–	–	–	–	·	·	·	·	·	·	KCNK9 block conf=–;Kir2-1 spec=–;HEK293 Tl ctr=–
CSc1ncccc1C(=O)N1CCCC(C(=O)c2ccc3ccccc3c2)C1 (stereo unspecified)	–	–	–	–	–	–	·	·	·	·	·	·	KCNK9 block conf=–;Kir2-1 spec=–;HEK293 Tl ctr=–
CC(C)[C@H](NC(=O)[C@@H]1Cc2c([nH]c3ccccc23)C2c3ccccc3C(=O)N21)C(=O)N1CCC[C@@H]1C(=O)O (stereo partly specified)	–	–	–	–	–	–	·	·	·	·	·	·
Cc1cccc(C(=O)Nc2scc(-c3ccc(Br)cc3)c2C(=O)O)c1	–	–	–	–	–	–	·	·	·	·	·	·
CCCCNC(=S)Nc1ccc(SC(F)F)cc1	–	8	-10	–	–	-7.7	91	–	–	61%	121	0.15	KCNQ1 ephys val=+
Cc1cc(C)cc(NC(=O)CSc2nc3ccccc3nc2N2CCCC2)c1	–	–	–	–	–	–	·	·	·	·	·	·
Cc1cc(C)c(-c2csc(NC(=O)C3=NN(c4ccccc4)C(=O)CC3)n2)c(C)c1	–	–	–	–	–	–	·	·	·	·	·	·
